Structures are written as SMILES. Active and inactive are the calls of the source. The calls are words filed in the database; no cut-off is given here.

Assay [1] has as its target T1, Protein cereblon/Histone-lysine N-methyltransferase EZH2 (Homo sapiens) (UniProt Q15910+Q96SW2). The experiment in a line: PROTAC activity at CRBN E3 ligase/EZH2 in PRC2 complex in human LNCaP cells assessed as induction of RbAp48 degradation by measuring reduction in RbAp48 protein level at 1 uM incubated for 48 hrs by Western blot analysis. In kind it is cell-based. In short, it runs like this: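 Cancer cell lines exposed to 1 μM compound for 48 h. Lysates immunoblotted (SDS-PAGE, nitrocellulose, 5% milk block, primary antibody overnight at 4 °C) for EZH2, SUZ12, EED, RbAp48 and H3K27me3. Bands quantified by densitometry and normalized to GAPDH.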
In general terms: In western blotting, separated proteins are transferred to a membrane and probed.

In assay [2] the target is T1, Protein cereblon/Histone-lysine N-methyltransferase EZH2 (Homo sapiens). The experiment in a line: PROTAC activity at CRBN E3 ligase/EZH2 in PRC2 complex in human WSUDLCL2 cells assessed as downregulation of EED expression at 1 uM pretreated with MLN4924 for 4 hrs followed by compound addition and measured after 48 hrs by Western blot analysis. In kind it is cell-based. A digest of the protocol: (§1)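 WSU-DLCL-2 cells pretreated 4 h with the named inhibitor, then compound added and incubated a further 48 h. EZH2, SUZ12, EED and RbAp48 measured by western blot (nitrocellulose transfer, skim-milk block, primary antibody overnight at 4 °C, chemiluminescent detection).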

Another assay has as its system A549. The experiment in a line: Downregulation of CENPK mRNA expression in human A549 cells at 10 uM incubated for 48 hrs by qRT-PCR analysis. In kind it is functional, cell-based. In short, it runs like this:
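Cells treated 48 h. Total RNA extracted with Trizol, reverse-transcribed, and SYBR RT-qPCR run: 95 °C 30 s, then 40 cycles of 95 °C 6 s and 60 °C 20 s. mRNA normalized to the DMSO-treated group. Mean SD of three independent experiments, t-test versus DMSO.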
On the technique in general: Quantitative PCR measures a nucleic acid by following its amplification.

For assay [3], the target named is T1, Protein cereblon/Histone-lysine N-methyltransferase EZH2 (Homo sapiens). The experiment in a line: PROTAC activity at CRBN E3 ligase/EZH2 in PRC2 complex in human WSUDLCL2 cells assessed as increase in SUZ12 ubiquitination at 1 uM measured after 48 hrs by co-immunoprecipitation assay. Format: cell-based. In short, it runs like this: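 WSU-DLCL-2 cells treated with 1 μM compound for 48 h and lysed in RIPA buffer. Lysates incubated with antibodies overnight at 4 °C, then 3 h with Protein G agarose beads at 4 °C. Proteins eluted in IP buffer and ubiquitination of the target probed by immunoblot.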

Assay [4] shares this target. The assay can be described thus: PROTAC activity at CRBN E3 ligase/EZH2 in PRC2 complex in human SU-DHL-6 cells assessed as reduction in H3K27me3 level at 1 uM incubated for 48 hrs by Western blot analysis. Format: cell-based. In short, it runs like this: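 Cells cultured in DMEM or RPMI 1640 with 10% FBS and 1% penicillin-streptomycin, 37 °C, 5% CO2; exposed to 1 μM compound for 48 h. Lysates run on SDS-PAGE and transferred to nitrocellulose. Blocked 2 h in 5% skim milk, primary antibody overnight at 4 °C, then secondary antibody. Chemiluminescent detection of PRC2 subunits and H3K27me3.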

Assay [5] shares this target. The experiment in a line: PROTAC activity at CRBN E3 ligase/EZH2 in PRC2 complex in human WSUDLCL2 cells assessed as induction of EED degradation by measuring reduction in EED protein level at 1 uM measured after 48 to 72 hrs by Western blot analysis. In kind it is cell-based. The note with it: time 48-72 hrs.
The target is the same in assay [6]. The assay can be described thus: PROTAC activity at CRBN E3 ligase/EZH2 in PRC2 complex in human WSUDLCL2 cells assessed as downregulation of EZH2 expression at 1 uM pretreated with MLN4924 for 4 hrs followed by compound addition and measured after 48 hrs by Western blot analysis. In kind it is cell-based. In short, it runs like this: as §1
The target is the same in assay [7]. The experiment in a line: PROTAC activity at CRBN E3 ligase/EZH2 in PRC2 complex in human WSUDLCL2 cells assessed as induction of EED degradation at 1 uM incubated for 48 hrs by Western blot analysis relative to control. In kind it is cell-based. In short, it runs like this:
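WSU-DLCL-2 cells exposed to 1 μM compound for 48 h, with DMSO-treated cells as control. Bands quantified by densitometry and normalized to GAPDH. Mean SD from three independent experiments, t-test versus DMSO.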

For assay [8] the target is unchanged. The assay can be described thus: PROTAC activity at CRBN E3 ligase/EZH2 in PRC2 complex in human WSUDLCL2 cells assessed as effect on EED mRNA expression at 1 uM incubated for 48 hrs by RT-qPCR analysis. Format: cell-based. A digest of the protocol: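 WSU-DLCL-2 cells treated 48 h with 1 μM compound. Total RNA extracted with Trizol and reverse-transcribed. SYBR qPCR run as 95 °C 30 s, then 40 cycles of 95 °C 6 s and 60 °C 20 s. PRC2 subunit mRNA normalized to the DMSO-treated group; mean SD, t-test.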

Assay [9] shares this target. The assay can be described thus: PROTAC activity at CRBN E3 ligase/EZH2 in PRC2 complex in human WSUDLCL2 cells assessed as downregulation of EED expression at 1 uM pretreated with EED226 for 4 hrs followed by compound addition and measured after 48 hrs by Western blot analysis. In kind it is cell-based. In short, it runs like this: as §1
Another assay deals with WSUDLCL2. The experiment in a line: Inhibition of PRC2 in human WSUDLCL2 cells assessed as suppression H3K27 dimethylation at 10 uM incubated for 48 hrs by Western blot analysis. In kind it is cell-based. A digest of the protocol: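 Lysates run on SDS-PAGE and transferred to nitrocellulose. Membranes blocked with 5% skim milk for 2 h, primary antibody applied overnight at 4 °C, then secondary antibody and chemiluminescent detection of histone H3 methylation marks.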

Assay [10] addresses T2, Histone-lysine N-methyltransferase EZH1 (Homo sapiens, UniProt Q92800).
T2 sequence (Q92800 whole entry): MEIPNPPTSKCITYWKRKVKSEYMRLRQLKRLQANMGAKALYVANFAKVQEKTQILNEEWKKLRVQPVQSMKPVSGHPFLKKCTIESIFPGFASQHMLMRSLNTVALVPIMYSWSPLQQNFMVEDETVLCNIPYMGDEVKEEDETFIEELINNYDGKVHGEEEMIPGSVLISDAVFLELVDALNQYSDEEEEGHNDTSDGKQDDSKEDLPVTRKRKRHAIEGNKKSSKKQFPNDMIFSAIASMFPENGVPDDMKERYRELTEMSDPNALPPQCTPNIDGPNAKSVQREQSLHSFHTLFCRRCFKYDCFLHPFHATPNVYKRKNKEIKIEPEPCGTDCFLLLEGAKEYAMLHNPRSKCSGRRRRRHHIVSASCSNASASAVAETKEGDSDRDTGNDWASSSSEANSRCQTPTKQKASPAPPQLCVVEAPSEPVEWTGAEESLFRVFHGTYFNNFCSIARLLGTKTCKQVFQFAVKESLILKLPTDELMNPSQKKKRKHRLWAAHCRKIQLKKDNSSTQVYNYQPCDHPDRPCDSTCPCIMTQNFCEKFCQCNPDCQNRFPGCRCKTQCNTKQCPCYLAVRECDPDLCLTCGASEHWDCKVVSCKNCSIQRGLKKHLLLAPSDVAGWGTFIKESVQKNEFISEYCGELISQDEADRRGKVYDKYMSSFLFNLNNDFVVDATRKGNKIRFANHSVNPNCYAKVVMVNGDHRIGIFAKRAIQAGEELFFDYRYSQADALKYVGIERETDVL
The assay can be described thus: Inhibition of recombinant full length human N-terminal FLAG-tagged EZH1 in PRC2 complex expressed in baculovirus system using SAM as substrate preincubated for 15 mins followed by substrate addition and measured after 60 mins by AlphaLISA immunodetection assay. In general terms: In Alpha technology, singlet oxygen from a donor bead excites a nearby acceptor bead.

T1 sequence (Q15910 whole entry, looked up): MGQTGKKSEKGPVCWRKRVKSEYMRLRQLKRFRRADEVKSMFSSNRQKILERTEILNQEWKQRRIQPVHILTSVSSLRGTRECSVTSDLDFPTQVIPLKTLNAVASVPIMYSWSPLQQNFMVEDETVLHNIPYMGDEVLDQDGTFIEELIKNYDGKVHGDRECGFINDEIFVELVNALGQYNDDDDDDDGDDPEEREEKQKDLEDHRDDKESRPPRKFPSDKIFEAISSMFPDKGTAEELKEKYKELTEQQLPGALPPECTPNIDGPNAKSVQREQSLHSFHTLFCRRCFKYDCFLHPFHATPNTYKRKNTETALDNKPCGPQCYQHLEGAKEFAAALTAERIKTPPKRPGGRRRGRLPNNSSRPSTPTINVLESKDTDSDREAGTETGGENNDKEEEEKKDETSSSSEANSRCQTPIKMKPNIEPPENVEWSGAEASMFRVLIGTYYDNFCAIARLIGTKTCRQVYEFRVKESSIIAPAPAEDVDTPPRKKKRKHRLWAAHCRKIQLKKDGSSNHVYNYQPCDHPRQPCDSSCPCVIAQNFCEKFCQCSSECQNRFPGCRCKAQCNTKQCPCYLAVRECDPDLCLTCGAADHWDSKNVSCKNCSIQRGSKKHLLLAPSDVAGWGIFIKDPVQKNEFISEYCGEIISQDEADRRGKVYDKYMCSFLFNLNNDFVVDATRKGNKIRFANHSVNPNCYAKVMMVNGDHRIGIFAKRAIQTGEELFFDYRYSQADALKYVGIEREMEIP
T1 sequence (Q96SW2 whole entry, looked up): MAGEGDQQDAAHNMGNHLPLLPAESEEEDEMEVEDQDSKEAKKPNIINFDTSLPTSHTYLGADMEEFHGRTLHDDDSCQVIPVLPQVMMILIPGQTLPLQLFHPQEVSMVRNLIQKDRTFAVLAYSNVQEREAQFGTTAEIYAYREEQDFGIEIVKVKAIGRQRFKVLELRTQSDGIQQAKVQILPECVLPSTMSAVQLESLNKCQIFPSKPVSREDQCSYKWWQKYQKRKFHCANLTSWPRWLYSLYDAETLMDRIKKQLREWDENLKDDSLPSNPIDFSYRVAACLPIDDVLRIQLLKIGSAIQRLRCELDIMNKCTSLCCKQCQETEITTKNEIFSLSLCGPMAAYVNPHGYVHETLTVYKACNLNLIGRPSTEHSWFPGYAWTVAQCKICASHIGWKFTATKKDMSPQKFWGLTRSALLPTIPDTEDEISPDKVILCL

For orientation: IC50 means the concentration needed to halve the response being measured. `CCN(c1cc(-c2ccc(CN3CCN(CCCCCCCOc4cccc5c4C(=O)N(C4CCC(=O)NC4=O)C5=O)CC3)cc2)cc(C(=O)NCc2c(C)cc(C)[nH]c2=O)c1C)C1CCOCC1` (configuration not stated): the result (in assay [1]; in the assay with A549; in assay [3]; in assay [4]; in assay [5]; in [9]) was Active. Besides, the outcome in assay [2], in [6] and in [8] was inactive. The Activity in assay [7] amounted to 75%. For the same compound, the inhibition result in the assay with WSUDLCL2 was “Active”. Besides, the 50% inhibitory concentration (IC50) in assay [10] came to 0.179 µM.

These data come from ChEMBL document CHEMBL5038571, “Design and Synthesis of EZH2-Based PROTACs to Degrade the PRC2 Complex for Targeting the Noncatalytic Activity of EZH2” (J Med Chem, 2021).
